We go through 20 compounds from ChEMBL document CHEMBL1141659, “Synthesis, properties, and perspectives of gem-diphosphono substituted-thiazoles” (2008).

In assay [1] the test system is Rattus norvegicus. Briefly: Antiresorptive activity in thyroidparathyroidectomized sc dosed rat assessed as inhibition of 1,25-dihydroxyvitamin D3-induced hypercalcemia. It counts as functional. The method, boiled down:
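In vivo bone resorption was driven by 1,25-dihydroxyvitamin D3, which induced hypercalcemia in thyroparathyroidectomized (TPTX) rats. ED50 values for inhibition of resorption were determined following an earlier published method.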

Assay [2] deals with Mus musculus. Briefly: Antiinflammatory activity in delayed type hypersensitivity mouse model assessed as inhibition of granuloma wet weight at 100 mg/kg, sc.
Assay [3] deals with Mus musculus. As to the kind of experiment: Antiinflammatory activity in delayed type hypersensitivity mouse model assessed as inhibition of granuloma dry weight at 100 mg/kg, sc.

As for `O=C1NC(=S)SC1C(c1ccccc1)C(P(=O)(O)O)P(=O)(O)O` (stereo not drawn), in assay [1], the 50% effective dose (ED50) is 0.077 mg/kg. The inhibition in vivo at 100 mg/kg in assay [2] was found to be 46%; in assay [3], 39%.
On the same counts, the results for `Cc1ccc(C(C(C#N)c2nc3ccccc3s2)C(P(=O)(O)O)P(=O)(O)O)cc1` (stereo not drawn) are 0.11 mg/kg, 36% and 38%.
`N#CC(c1nc2ccccc2s1)C(c1ccc([N+](=O)[O-])cc1)C(P(=O)(O)O)P(=O)(O)O` (stereo not drawn): the ED50 in assay [1] was 0.095 mg/kg. For the same compound, the values for the inhibition in vivo at 100 mg/kg in assay [2] and in assay [3] were 50% and 38%, respectively.
In the same order, the values of `O=C1NC(=S)SC1C(c1ccc([N+](=O)[O-])cc1)C(P(=O)(O)O)P(=O)(O)O` (stereo not drawn) are 0.085 mg/kg, 43% and 46%.
In the same order, the values of `N#CC(c1nc2ccccc2s1)C(c1ccc(Cl)cc1)C(P(=O)(O)O)P(=O)(O)O` (stereo not drawn) are 0.09 mg/kg, 52% and 53%.
Consider `O=C1NC(=S)SC1C(c1ccccc1O)C(P(=O)(O)O)P(=O)(O)O` (stereo not drawn), for which the ED50 in assay [1] is 0.078 mg/kg. The inhibition in vivo at 100 mg/kg is 54% in assay [2] and 51% in assay [3].
In the same order, the values of `O=[N+]([O-])c1ccc(/C=C(\c2nc3ccccc3s2)C(P(=O)(O)O)P(=O)(O)O)cc1` are 0.115 mg/kg, 8% and 10%.
Turning to `O=C1NC(=S)SC1C(c1ccccc1[N+](=O)[O-])C(P(=O)(O)O)P(=O)(O)O` (stereo not drawn), the 50% effective dose (ED50) in assay [1] is 0.088 mg/kg. For the same compound, the inhibition in vivo at 100 mg/kg in assay [2] turned out to be 42%; in assay [3], 46%.
With `O=P(O)(O)C(/C(=C/c1ccc(Cl)cc1)c1nc2ccccc2s1)P(=O)(O)O`, in assay [1], the ED50 was 0.118 mg/kg.
For `N#CC(c1nc2ccccc2s1)C(c1ccccc1Cl)C(P(=O)(O)O)P(=O)(O)O` (stereo not drawn), the ED50 in assay [1] was 0.09 mg/kg. Besides, the inhibition in vivo at 100 mg/kg in assay [2] came out at 50%; in assay [3], 41%.
In the case of `O=P(O)(O)C(/C(=C/c1ccccc1Cl)c1nc2ccccc2s1)P(=O)(O)O`, in assay [1], the ED50 is 0.105 mg/kg.
`O=C1NC(=S)SC1C(c1ccccc1Cl)C(P(=O)(O)O)P(=O)(O)O` (stereo not drawn): the ED50 in assay [1] is 0.08 mg/kg. Also, the figures for the inhibition in vivo at 100 mg/kg in assay [2] and in assay [3] were 38% and 44%, respectively.
On the same counts, the results for `CN(C)c1ccc(C(C(C#N)c2nc3ccccc3s2)C(P(=O)(O)O)P(=O)(O)O)cc1` (stereo not drawn) are 0.08 mg/kg, 53% and 58%.
On the same counts, the results for `N#CC(c1nc2ccccc2s1)C(c1ccccc1[N+](=O)[O-])C(P(=O)(O)O)P(=O)(O)O` (stereo not drawn) are 0.105 mg/kg, 48% and 51%.
Turning to `O=P(O)(O)C(O)(Cc1cccnc1)P(=O)(O)O` [RISEDRONIC ACID], the inhibition in vivo at 100 mg/kg in assay [2] was found to be 48%; in assay [3], 44%.
`CN(C)c1ccc(/C=C(\c2nc3ccccc3s2)C(P(=O)(O)O)P(=O)(O)O)cc1`: the ED50 in assay [1] was 0.11 mg/kg. The inhibition in vivo at 100 mg/kg in assay [2] turned out to be 14%; in assay [3], 19%.
In the same order, the values of `CN(C)c1ccc(C(C2SC(=S)NC2=O)C(P(=O)(O)O)P(=O)(O)O)cc1` (stereo not drawn) are 0.07 mg/kg, 52% and 55%.
On the same counts, the results for `Cc1ccc(/C=C(\c2nc3ccccc3s2)C(P(=O)(O)O)P(=O)(O)O)cc1` are 0.125 mg/kg, 6% and 13%.
On the same counts, the results for `O=[N+]([O-])c1ccccc1/C=C(\c1nc2ccccc2s1)C(P(=O)(O)O)P(=O)(O)O` are 0.135 mg/kg, 8% and 11%.
As for `NCCC(O)(P(=O)(O)O)P(=O)(O)O` [PAMIDRONIC ACID], the median effective dose (ED50) in assay [1] was 0.085 mg/kg.
